From ChEMBL document CHEMBL3046654, “Penoxsulam--structure-activity relationships of triazolopyrimidine sulfonamides” (Bioorg Med Chem, 2009) come the findings set out here.

SMILES strings stand for the structures. A value given as a limit tells only on which side of the number the result lay.

For one data set, the system named is Echinochloa crus-galli. The experiment in a line: Post-emergence herbicidal activity against Echinochloa crus-galli (barnyard grass) compound treated as foliar application measured after 2 weeks. Type of data set: functional. In outline:
(§1)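 Greenhouse post-emergence foliar screen in 64 cm² pots. Seed treatments were used on some species to aid germination. Plants were grown 7–21 days at 23–29 °C day/22–28 °C night under a 15 h photoperiod. Sprayed at 2–12 cm height and the 1–4 true leaf stage.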

The next data set relates to Digitaria sanguinalis. The experiment in a line: Post-emergence herbicidal activity against Digitaria sanguinalis (hairy crabgrass) compound treated as foliar application measured after 2 weeks. The class given is functional. In outline:
as §1

The subject of the next data set is Stellaria media. In words: Post-emergence herbicidal activity against Stellaria media compound treated as foliar application measured after 2 weeks. The class given is functional. In a few lines: as §1
A further data set concerns Xanthium strumarium. The experiment in a line: Post-emergence herbicidal activity against Xanthium strumarium (cocklebur) compound treated as foliar application measured after 2 weeks. The class given is functional. In outline: as §1
The subject of another data set is Fallopia convolvulus. In words: Post-emergence herbicidal activity against Fallopia convolvulus compound treated as foliar application measured after 2 weeks. Type of data set: functional. In a few lines: as §1
For the next data set, the system named is Alopecurus. In words: Post-emergence herbicidal activity against Alopecurus spp. compound treated as foliar application measured after 2 weeks. Type of data set: functional. In a few lines:
as §1

In another data set the test system is Datura stramonium. In words: Post-emergence herbicidal activity against Datura stramonium compound treated as foliar application measured after 2 weeks. The class given is functional. In outline: as §1
For another data set, the system named is Oryza sativa. The experiment in a line: Phytotoxicity against Oryza sativa (rice). Type of data set: organism-based. The note with it: in vivo.
Data set [1] can be described thus: Inhibition of acetolactatae synthase. The note with it: read-out: I50. In a few lines: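 Barley ALS: etiolated shoots of 5–6 d old Hector Spring barley homogenized at 0–4 °C in 20 mM HEPES pH 7.2, 1 mM EDTA, 5 mM DTT, then 33% (NH4)2SO4 cut. Reaction: 20 mM HEPES pH 7.2, 5 mM MgCl2, 0.25 mM TPP, FAD, 22.5 mM pyruvate, 0.7% DMSO final, 37 °C, 30 min. Acid decarboxylation to acetoin, then creatine/1-naphthol colour read at 530 nm. Reported as I50 (nM).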

A further data set has as its system Ipomoea hederacea. In words: Post-emergence herbicidal activity against Ipomoea hederacea (ivy-leaved morning glory) compound treated as foliar application measured after 2 weeks. Type of data set: functional. In outline: as §1
The subject of the next data set is Helianthus. The experiment in a line: Post-emergence herbicidal activity against Helianthus spp. compound treated as foliar application measured after 2 weeks. The class given is functional. In a few lines: as §1
Another data set has as its system Sorghum halepense. The experiment in a line: Post-emergence herbicidal activity against Sorghum halepense (Johnson grass) compound treated as foliar application measured after 2 weeks. The class given is functional. In outline:
as §1

The next data set deals with Abutilon theophrasti. The experiment in a line: Post-emergence herbicidal activity against Abutilon theophrasti (velvetleaf) compound treated as foliar application measured after 2 weeks. The class given is functional. In outline:
as §1

The next data set deals with Avena fatua. In words: Post-emergence herbicidal activity against Avena fatua compound treated as foliar application measured after 2 weeks. Type of data set: functional. In outline:
as §1

For another data set, the system named is Ipomoea. In words: Post-emergence herbicidal activity against Ipomoea spp. compound treated as foliar application measured after 2 weeks. The class given is functional. In outline:
as §1

In another data set the test system is Amaranthus retroflexus. The experiment in a line: Post-emergence herbicidal activity against Amaranthus retroflexus compound treated as foliar application measured after 2 weeks. Type of data set: functional. In outline: as §1
Another data set deals with Setaria faberi. The experiment in a line: Post-emergence herbicidal activity against Setaria faberi (Giant Foxtail) compound treated as foliar application measured after 2 weeks. Type of data set: functional. In outline: as §1
The next data set deals with Chenopodium album. In words: Post-emergence herbicidal activity against Chenopodium album compound treated as foliar application measured after 2 weeks. Type of data set: functional. In a few lines:
as §1

Another data set concerns Veronica hederifolia. In words: Post-emergence herbicidal activity against Veronica hederifolia compound treated as foliar application measured after 2 weeks. Type of data set: functional. In outline:
as §1

On to `COc1cnc(OC)n2nc(NS(=O)(=O)c3c(Cl)cccc3Cl)nc12`, for which the GR80 was found to be 4 ppm in the data set on Echinochloa crus-galli; 8 ppm in the data set with Digitaria sanguinalis; 2 ppm in the data set on Stellaria media; 2 ppm with Xanthium strumarium; 2 ppm in the data set on Fallopia convolvulus; 8 ppm in the data set on Alopecurus. The GR80 in the data set on Datura stramonium worked out at 2 ppm; in the data set with Ipomoea hederacea, 2 ppm; in the data set on Helianthus, 2 ppm; with Sorghum halepense, 8 ppm; in the data set on Abutilon theophrasti, 2 ppm; in the data set on Avena fatua, 8 ppm. The GR80 is 2 ppm with Ipomoea; 2 ppm in the data set on Amaranthus retroflexus; 8 ppm in the data set on Setaria faberi; 2 ppm in the data set on Chenopodium album; 2 ppm with Veronica hederifolia. The GR20 in the data set on Oryza sativa turned out to be 8 ppm. In addition, the IC50 in [1] is 0.6 nM.
As for `COc1cccc(C(F)(F)F)c1S(=O)(=O)Nc1nc2c(OC)cnc(OC)n2n1`, the GR80 with Echinochloa crus-galli is 1 ppm; in the data set on Digitaria sanguinalis, 1 ppm; in the data set on Stellaria media, below 0.2 ppm; with Xanthium strumarium it was below 0.2 ppm; with Fallopia convolvulus, below 0.2 ppm; in the data set on Alopecurus it was 1 ppm. The GR80 in the data set with Datura stramonium is reported as below 0.2 ppm; in the data set on Ipomoea hederacea, below 0.2 ppm; in the data set with Helianthus, below 0.2 ppm; in the data set on Sorghum halepense, 1 ppm; in the data set with Abutilon theophrasti, below 0.2 ppm; in the data set with Avena fatua it was 1 ppm. For the same compound, the GR80 is listed as below 0.2 ppm in the data set on Ipomoea; below 0.2 ppm with Amaranthus retroflexus; 1 ppm with Setaria faberi; below 0.2 ppm in the data set with Chenopodium album; below 0.2 ppm in the data set with Veronica hederifolia. Moreover, the GR20 with Oryza sativa came to 2 ppm.
As to `COc1cnc(OC)n2nc(NS(=O)(=O)c3ccccc3C(F)(F)F)nc12`, the GR80 is 250 ppm in the data set with Echinochloa crus-galli; 435 ppm in the data set on Digitaria sanguinalis; 13 ppm in the data set with Stellaria media; 13 ppm in the data set with Xanthium strumarium; 13 ppm in the data set with Fallopia convolvulus; 435 ppm in the data set on Alopecurus. Also, the GR80 in the data set with Datura stramonium was 13 ppm; in the data set on Ipomoea hederacea, 13 ppm; in the data set with Helianthus it was 13 ppm; with Sorghum halepense it was 435 ppm; in the data set on Abutilon theophrasti, 13 ppm; in the data set with Avena fatua, 435 ppm. Moreover, the GR80 stood at 13 ppm in the data set on Ipomoea; 13 ppm with Amaranthus retroflexus; 435 ppm in the data set with Setaria faberi; 13 ppm in the data set with Chenopodium album; 13 ppm with Veronica hederifolia. For the same compound, the GR20 in the data set on Oryza sativa was below 1 ppm.
For `COc1ncc(Cl)c2nc(NS(=O)(=O)c3c(Cl)cccc3Cl)nn12`, the GR80 is reported as 4 ppm with Echinochloa crus-galli; 4 ppm in the data set with Digitaria sanguinalis; 1 ppm with Stellaria media; 1 ppm with Xanthium strumarium; 1 ppm in the data set with Fallopia convolvulus; 4 ppm in the data set on Alopecurus. Besides, the GR80 came to 1 ppm in the data set with Datura stramonium; 1 ppm with Ipomoea hederacea; 1 ppm in the data set with Helianthus; 4 ppm in the data set with Sorghum halepense; 1 ppm in the data set on Abutilon theophrasti; 4 ppm with Avena fatua. The GR80 was determined as 1 ppm with Ipomoea; 1 ppm with Amaranthus retroflexus; 4 ppm with Setaria faberi; 1 ppm with Chenopodium album; 1 ppm in the data set on Veronica hederifolia. Further, the GR20 with Oryza sativa came out at 4 ppm. Moreover, in [1], the IC50 worked out at 0.6 nM.
As to `COc1ncc(C)c2nc(NS(=O)(=O)c3c(Cl)cccc3Cl)nn12`, the GR80 with Echinochloa crus-galli is given as 250 ppm; in the data set with Digitaria sanguinalis, 250 ppm; with Stellaria media it was below 15 ppm; with Xanthium strumarium it was below 15 ppm; in the data set with Fallopia convolvulus it was below 15 ppm; with Alopecurus, 250 ppm. The GR80 with Datura stramonium was below 15 ppm; in the data set on Ipomoea hederacea, below 15 ppm; in the data set with Helianthus, below 15 ppm; in the data set on Sorghum halepense, 250 ppm; in the data set with Abutilon theophrasti, below 15 ppm; in the data set with Avena fatua it was 250 ppm. Further, the GR80 in the data set with Ipomoea is recorded as below 15 ppm; in the data set with Amaranthus retroflexus it was below 15 ppm; in the data set on Setaria faberi it was 250 ppm; with Chenopodium album, below 15 ppm; in the data set with Veronica hederifolia it was below 15 ppm. In the data set on Oryza sativa, this compound registered a GR20 of 250 ppm. Further, the IC50 in data set [1] was found to be 7 nM.
With `COc1ccccc1S(=O)(=O)Nc1nc2c(OC)cnc(OC)n2n1`, the GR80 was 2 ppm in the data set with Echinochloa crus-galli; 1 ppm in the data set on Digitaria sanguinalis; 1 ppm in the data set with Stellaria media; 1 ppm in the data set on Xanthium strumarium; 1 ppm in the data set on Fallopia convolvulus; 1 ppm with Alopecurus. The GR80 in the data set on Datura stramonium, with Ipomoea hederacea, in the data set with Helianthus, in the data set with Sorghum halepense, in the data set with Abutilon theophrasti and in the data set with Avena fatua was 1 ppm each time. Moreover, the GR80 in the data set on Ipomoea, in the data set with Amaranthus retroflexus, in the data set on Setaria faberi, in the data set with Chenopodium album and in the data set on Veronica hederifolia was 1 ppm throughout. The same compound displayed a GR20 in the data set on Oryza sativa below 1 ppm.
Consider `COc1cnc(OC)n2nc(NS(=O)(=O)c3cc(Cl)cc(Cl)c3)nc12`, for which the GR80 with Echinochloa crus-galli is given as above 1000 ppm; in the data set with Digitaria sanguinalis, above 1000 ppm; with Stellaria media, 126 ppm; with Xanthium strumarium it was 126 ppm; in the data set on Fallopia convolvulus, 126 ppm; in the data set on Alopecurus, above 1000 ppm. Also, the GR80 was 126 ppm in the data set on Datura stramonium; 126 ppm in the data set with Ipomoea hederacea; 126 ppm in the data set with Helianthus; above 1000 ppm in the data set with Sorghum halepense; 126 ppm in the data set with Abutilon theophrasti; above 1000 ppm with Avena fatua. Further, the GR80 is recorded as 126 ppm in the data set on Ipomoea; 126 ppm with Amaranthus retroflexus; above 1000 ppm with Setaria faberi; 126 ppm in the data set on Chenopodium album; 126 ppm with Veronica hederifolia. Moreover, in the data set on Oryza sativa, the GR20 turned out to be 62 ppm.
For `COc1cnc(OC)n2nc(NS(=O)(=O)c3cc(Cl)ccc3Cl)nc12`, the GR80 with Echinochloa crus-galli is listed as 1000 ppm; in the data set on Digitaria sanguinalis, above 1000 ppm; in the data set with Stellaria media it was 19 ppm; with Xanthium strumarium it was 19 ppm; in the data set on Fallopia convolvulus, 19 ppm; with Alopecurus it was above 1000 ppm. Besides, the GR80 in the data set with Datura stramonium is given as 19 ppm; in the data set on Ipomoea hederacea it was 19 ppm; in the data set on Helianthus, 19 ppm; in the data set on Sorghum halepense, above 1000 ppm; in the data set with Abutilon theophrasti, 19 ppm; in the data set on Avena fatua it was above 1000 ppm. For the same compound, the GR80 in the data set with Ipomoea is listed as 19 ppm; in the data set with Amaranthus retroflexus it was 19 ppm; in the data set on Setaria faberi, above 1000 ppm; in the data set on Chenopodium album it was 19 ppm; with Veronica hederifolia, 19 ppm. Further, the GR20 in the data set with Oryza sativa is reported as below 2 ppm.
For the compound `COc1cnc(OC)n2nc(NS(=O)(=O)c3c(OCCCF)cccc3C(F)(F)F)nc12`, the GR80 was 125 ppm with Echinochloa crus-galli; 250 ppm in the data set on Digitaria sanguinalis; 15 ppm in the data set on Stellaria media; 15 ppm in the data set with Xanthium strumarium; 15 ppm with Fallopia convolvulus; 250 ppm in the data set with Alopecurus. The GR80 in the data set on Datura stramonium was 15 ppm; with Ipomoea hederacea, 15 ppm; in the data set with Helianthus, 15 ppm; in the data set on Sorghum halepense, 250 ppm; with Abutilon theophrasti it was 15 ppm; with Avena fatua, 250 ppm. For the same compound, the GR80 stood at 15 ppm with Ipomoea; 15 ppm in the data set with Amaranthus retroflexus; 250 ppm in the data set on Setaria faberi; 15 ppm in the data set with Chenopodium album; 15 ppm with Veronica hederifolia. Moreover, in the data set with Oryza sativa, the GR20 is reported as above 250 ppm.
For the compound `COc1cccc(OC)c1S(=O)(=O)Nc1nc2c(OC)cnc(OC)n2n1`, the GR80 in the data set with Echinochloa crus-galli is reported as below 0.5 ppm; with Digitaria sanguinalis it was below 0.1 ppm; in the data set on Stellaria media it was 0.5 ppm; in the data set with Xanthium strumarium it was 0.5 ppm; with Fallopia convolvulus, 0.5 ppm; in the data set on Alopecurus it was below 0.1 ppm. In addition, the GR80 is 0.5 ppm in the data set on Datura stramonium; 0.5 ppm in the data set on Ipomoea hederacea; 0.5 ppm in the data set on Helianthus; below 0.1 ppm in the data set on Sorghum halepense; 0.5 ppm in the data set on Abutilon theophrasti; below 0.1 ppm in the data set on Avena fatua. The GR80 was 0.5 ppm in the data set on Ipomoea; 0.5 ppm in the data set on Amaranthus retroflexus; below 0.1 ppm with Setaria faberi; 0.5 ppm in the data set with Chenopodium album; 0.5 ppm in the data set with Veronica hederifolia. The GR20 in the data set on Oryza sativa is recorded as below 0.5 ppm.
